Assay [1] concerns the target T1, cGMP-dependent 3',5'-cyclic phosphodiesterase (Bos taurus, UniProt P14099).
T1 sequence (P14099 whole entry): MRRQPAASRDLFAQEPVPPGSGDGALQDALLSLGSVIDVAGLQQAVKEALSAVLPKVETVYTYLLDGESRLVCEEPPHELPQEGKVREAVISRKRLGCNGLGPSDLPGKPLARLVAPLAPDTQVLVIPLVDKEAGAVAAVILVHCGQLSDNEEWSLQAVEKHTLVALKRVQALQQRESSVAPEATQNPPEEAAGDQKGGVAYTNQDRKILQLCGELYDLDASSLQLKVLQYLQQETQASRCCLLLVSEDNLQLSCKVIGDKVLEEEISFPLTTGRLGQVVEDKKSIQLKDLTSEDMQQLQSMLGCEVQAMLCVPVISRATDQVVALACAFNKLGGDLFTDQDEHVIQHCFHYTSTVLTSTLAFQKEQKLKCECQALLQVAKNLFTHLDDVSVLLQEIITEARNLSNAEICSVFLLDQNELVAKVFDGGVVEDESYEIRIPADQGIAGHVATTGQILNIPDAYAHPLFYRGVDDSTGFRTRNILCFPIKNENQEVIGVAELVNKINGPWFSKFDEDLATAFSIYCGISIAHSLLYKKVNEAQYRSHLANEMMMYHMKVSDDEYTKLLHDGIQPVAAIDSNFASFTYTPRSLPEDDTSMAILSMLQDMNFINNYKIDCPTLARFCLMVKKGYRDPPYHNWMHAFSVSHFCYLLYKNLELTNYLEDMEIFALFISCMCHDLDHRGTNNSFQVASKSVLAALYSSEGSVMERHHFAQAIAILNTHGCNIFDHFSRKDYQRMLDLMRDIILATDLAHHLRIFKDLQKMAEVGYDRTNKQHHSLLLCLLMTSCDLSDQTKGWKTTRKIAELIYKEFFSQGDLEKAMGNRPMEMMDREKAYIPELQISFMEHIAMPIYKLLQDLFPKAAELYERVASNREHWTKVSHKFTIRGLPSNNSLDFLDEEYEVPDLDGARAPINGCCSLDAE
Put plainly: Inhibitory activity against phosphodiesterase-2 (PDE2) isolated from bovine adrenal gland. It counts as tissue-based. In a few lines: (§1)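 Enzyme IC50 taken from a logarithmic concentration–inhibition curve of at least four points; each value is the mean of at least two duplicate experiments.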

The target in assay [2] is Phosphodiesterase 3 (Homo sapiens, UniProt Q14432+Q13370). Kind of assay: Inhibitory activity against phosphodiesterase-3 (PDE3) isolated from canine heart. It counts as protein assay, Canis lupus familiaris. The conditions noted are these: target entry is the homologue from another species. In a few lines: as §1
Assay [3] has as its target Phosphodiesterase 4 (Homo sapiens, UniProt P27815+Q08499+Q07343+Q08493). Kind of assay: Inhibitory activity against phosphodiesterase 4 (PDE4) isolated from canine lung. Format: protein assay, Canis lupus familiaris. As to conditions: target entry is the homologue from another species. In a few lines: as §1
In assay [4] the target is Phosphodiesterase 1 (Homo sapiens, UniProt P54750+Q01064+Q14123). Kind of assay: Inhibitory activity against phosphodiesterase-1 (PDE1) isolated from canine lung. It counts as protein assay, Canis lupus familiaris. As to conditions: target entry is the homologue from another species. The essentials:
as §1

Assay [5] addresses Phosphodiesterase 6. Kind of assay: Inhibitory activity against Phosphodiesterase 6 isolated from bovine retina. Format: protein assay.
For assay [6], the species on record is Oryctolagus cuniculus. Kind of assay: Relaxant effect on rabbit corpus cavernosum. Format: functional.
For assay [7], the target named is cGMP-specific 3',5'-cyclic phosphodiesterase (Canis lupus familiaris, UniProt O77746). Put plainly: Inhibitory activity against phosphodiesterase 5 (PDE5) isolated from canine lung. In a few lines:
as §1

Structures are written as SMILES.

The term IC50 denotes the concentration that gives 50% inhibition. As usually defined, the EC30 is the concentration at which the effect reaches the 30% level. Low readings indicate greater potency, high ones weaker potency.

`COC(=O)c1c(-c2cc(OC)c(OC)c(OC)c2)c2ccc(OCc3ccccn3)nc2c(=O)n1Cc1ccnc(C)c1.Cl`: the IC50 in assay [1] is 40000 nM; in assay [2], greater than 100000 nM; in assay [3] it was 30000 nM; in assay [4], 33000 nM; in assay [5], 8.6 nM; in assay [7] it was 0.22 nM. The EC30 in assay [6] is 53 nM.

For `COC(=O)c1c(-c2cc(OC)c(OC)c(OC)c2)c2ccc(OCc3ccccn3)nc2c(=O)n1Cc1ccccn1.Cl`, the IC50 in assay [4] came out at 20000 nM; in assay [5], 230 nM; in assay [7], 11 nM.

For `COC(=O)c1c(-c2cc(OC)c(OC)c(OC)c2)c2ccc(OCc3ccccn3)nc2c(=O)n1-c1ccc(N)cc1.Cl`, the values for the IC50 in assay [4], in assay [5] and in assay [7] were 40000 nM, 22 nM and 0.51 nM, respectively.

Turning to `COC(=O)c1c(-c2cc(OC)c(OC)c(OC)c2)c2ccc(OCc3cnccn3)nc2c(=O)n1Cc1ccnc(C)c1.Cl`, the values for the IC50 in assay [4], in assay [5] and in assay [7] were 22000 nM, 7.7 nM and 0.29 nM, respectively.

The molecule `COC(=O)c1c(-c2cc(OC)c(OC)c(OC)c2)c2ccc(OCCc3ccccn3)nc2c(=O)n1Cc1ccnc(C)c1` registered an IC50 in assay [7] of 1.2 nM.

Turning to `COC(=O)c1c(-c2cc(OC)c(OC)c(OC)c2)c2ccc(NCc3ccccn3)nc2c(=O)n1Cc1ccnc(C)c1.Cl`, the IC50 in assay [4] worked out at 41000 nM; in assay [5], 22 nM; in assay [7], 1.8 nM.

For `COC(=O)c1c(-c2cc(OC)c(OC)c(OC)c2)c2ccnc(OCc3ncccn3)c2c(=O)n1Cc1ccnc(C)c1.Cl`, the IC50 in assay [1] is greater than 100000 nM; in assay [2] it was greater than 100000 nM; in assay [3], 67000 nM; in assay [4], greater than 100000 nM; in assay [5], 56 nM; in assay [7], 0.23 nM. This molecule also came in with an EC30 in assay [6] of 5 nM.

For `COC(=O)c1c(-c2cc(OC)c(OC)c(OC)c2)c2ccc(OCc3ccccn3)cc2c(=O)n1-c1ccc(N)cc1.O=S(=O)(O)O`, the IC50 came out at 9700 nM in assay [1], 3000 nM in assay [4] and 28 nM in assay [5]. Moreover, the EC30 in assay [6] is 7.9 nM.

As for `COC(=O)c1c(-c2cc(OC)c(OC)c(OC)c2)c2ccc(OCc3ncccn3)nc2c(=O)n1Cc1ccnc(C)c1.Cl`, the IC50 in assay [1] was 25000 nM; in assay [2], greater than 100000 nM; in assay [3], 19000 nM; in assay [4] it was greater than 100000 nM; in assay [5], 42 nM; in assay [7], 1.9 nM. Further, the 30% effect level in assay [6] (EC30) was put at 37 nM.

In the case of `COC(=O)c1c(-c2cc(OC)c(OC)c(OC)c2)c2ccc(OCc3ccccn3)nc2c(=O)n1Cc1ccncc1.Cl`, the IC50 turned out to be 45000 nM in assay [4], 11 nM in assay [5] and 0.38 nM in assay [7].

As to `CCCc1nn(C)c2c(=O)[nH]c(-c3cc(S(=O)(=O)N4CCN(C)CC4)ccc3OCC)nc12`, inhibition in assay [1] was half-maximal at 43000 nM (IC50).

In the case of `COC(=O)c1c(-c2cc(OC)c(OC)c(OC)c2)c2ccc(OCc3ccccn3)nc2c(=O)n1Cc1cccnc1.Cl`, the IC50 in assay [4] is 12000 nM; in assay [5], 38 nM; in assay [7], 2.3 nM.

Turning to `COC(=O)c1c(-c2cc(OC)c(OC)c(OC)c2)c2ccnc(OCc3ccccn3)c2c(=O)n1Cc1ccnc(C)c1`, the results for the IC50 in assay [4], in assay [5] and in assay [7] were 25000 nM, 4.4 nM and 0.31 nM, respectively.

As to `COC(=O)c1c(-c2cc(OC)c(OC)c(OC)c2)c2ccnc(N3CCN(C)CC3)c2c(=O)n1Cc1ccnc(C)c1`, the IC50 in assay [4] was greater than 100000 nM; in assay [5], 1400 nM; in assay [7], 94 nM.

Turning to `COC(=O)c1c(-c2cc(OC)c(OC)c(OC)c2)c2ccnc(NCCO)c2c(=O)n1Cc1ccnc(C)c1.Cl`, the IC50 in assay [1] turned out to be 78000 nM; in assay [2], 5300 nM; in assay [3], 450 nM; in assay [4] it was 19000 nM; in assay [5] it was 280 nM; in assay [7], 2.6 nM. The same molecule gave an EC30 in assay [6] of 14 nM.

For `COC(=O)c1c(-c2cc(OC)c(OC)c(OC)c2)c2ccnc(OCCc3ccccn3)c2c(=O)n1Cc1ccnc(C)c1.Cl`, the IC50 in assay [1] was greater than 100000 nM; in assay [2], greater than 100000 nM; in assay [3] it was 50000 nM; in assay [4], 20000 nM; in assay [5] it was 72 nM; in assay [7], 0.52 nM. For the same molecule, the EC30 in assay [6] is 22 nM.

These data come from ChEMBL document CHEMBL1136105, “1,7- and 2,7-naphthyridine derivatives as potent and highly specific PDE5 inhibitors” (Bioorg Med Chem Lett, 2003).
